ChEMBL document CHEMBL1138344, “Nuclear magnetic resonance fragment-based identification of novel FKBP12 inhibitors” (J Med Chem, 2007)

test system: not listed separately; assay: Metabolic stability in human liver microsomes; format: ADME, Microsome
Outline: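 Pooled human liver microsomes with an NADPH-generating system (DETAPAC, NADP+, glucose-6-phosphate, G6P dehydrogenase) in 50 mM potassium phosphate pH 7.4. Started by adding compound from a 5 mM stock (FK506 stock 0.5 mM). Aliquots taken at 0, 10, 25, 40 and 60 min and extracted with dichloromethane/isopropanol 3:1. Half-life determined.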

| SMILES | half-life |
| --- | --- |
| COC(=O)C1COCCN1C(=O)CSc1ccc(C(C)C)cc1 (configuration not stated) | 40 min |
| CC(C)c1ccc(SCC(=O)N2CCOCC2C(=O)O)cc1 (configuration not stated) | > 60 min |
| CC(C)c1ccc(SCC(=O)N2CCOCC2C(=O)OCCCc2cccnc2)cc1 (configuration not stated) | 40 min |
| COc1ccc(CCC(=O)N2CCOCC2)cc1 | 40 min |
| COC(=O)C1COCCN1C(=O)C(F)(F)Sc1ccc(C(C)C)cc1 (configuration not stated) | 40 min |
| COC(=O)[C@@H]1CCCCN1C(=O)C(=O)c1cc(OC)c(OC)c(OC)c1 | 40 min |
| CC(C)c1ccc(SCC(=O)N2CCOCC2)cc1 | 40 min |
| C=CC[C@@H]1/C=C(\C)C[C@H](C)C[C@H](OC)[C@H]2O[C@@](O)(C(=O)C(=O)N3CCCC[C@H]3C(=O)O[C@H](/C(C)=C/[C@@H]3CC[C@@H](O)[C@H](OC)C3)[C@H](C)[C@@H](O)CC1=O)[C@H](C)C[C@@H]2OC [TACROLIMUS ANHYDROUS] | > 60 min |

biological target: not listed separately; assay: Inhibition of testosterone 6-hydroxylase; design: species or system Homo sapiens
Outline: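 Pooled human liver microsomes with an NADPH-generating system (DETAPAC, NADP+, glucose-6-phosphate, G6P dehydrogenase) in 50 mM potassium phosphate pH 7.4. Compound added, then testosterone substrate; 10 min shaking at 37 °C, stopped with cold ethyl acetate. Read-out is 6-hydroxytestosterone formation. IC50 estimated, or determined in detail for some compounds.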

| SMILES | IC50 |
| --- | --- |
| CC(C)c1ccc(SCC(=O)N2CCOCC2C(=O)OCCCc2cccnc2)cc1 (configuration not stated) | 0.81 µM |
| C=CC[C@@H]1/C=C(\C)C[C@H](C)C[C@H](OC)[C@H]2O[C@@](O)(C(=O)C(=O)N3CCCC[C@H]3C(=O)O[C@H](/C(C)=C/[C@@H]3CC[C@@H](O)[C@H](OC)C3)[C@H](C)[C@@H](O)CC1=O)[C@H](C)C[C@@H]2OC [TACROLIMUS ANHYDROUS] | 2.26 µM |

biological target: Peptidyl-prolyl cis-trans isomerase FKBP1A (Homo sapiens, UniProt P62942)
Sequence (P62942 whole entry): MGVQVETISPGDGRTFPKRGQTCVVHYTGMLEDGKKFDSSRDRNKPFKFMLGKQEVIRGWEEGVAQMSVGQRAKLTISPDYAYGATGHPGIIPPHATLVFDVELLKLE

| SMILES | Kd |
| --- | --- |
| Cc1ccc(OCC(=O)N2CCOCC2)cc1C | 231 µM |
| CC(C)c1ccc(OCC(=O)N2CCOCC2)cc1 | 100 µM |
| O=C(COc1ccccc1F)N1CCOCC1 | 357 µM |
| O=C(COc1ccc(F)cc1)N1CCOCC1 | 576 µM |
| O=C(CSc1ccc2ccccc2c1)N1CCOCC1 | > 1400 µM |
| COc1cc(CNCc2cccs2)ccc1OCC(=O)N1CCOCC1 | > 5000 µM |
| CC(C)c1ccc(SCC(=O)N2CCOCC2C(=O)O)cc1 (configuration not stated) | 426 µM |
| CC(C)c1ccc(SCC(=O)N2CCOCC2C(=O)OCCCc2cccnc2)cc1 (configuration not stated) | 5.6 µM |
| CC(C)c1ccc(S(=O)(=O)CC(=O)N2CCOCC2C(=O)OCCCc2ccc[n+]([O-])c2)cc1 (configuration not stated) | 1280 µM |
| CSc1ccccc1NC(=O)Cn1c(-c2cscn2)nc2ccccc21 | > 4000 µM |
| Cc1cc(OCC(=O)N2CCOCC2)ccc1NC(=O)OCc1ccccc1 | > 1500 µM |
| Cc1ccc(C(C)C)c(OCCNC(=O)c2ccccc2OCC(=O)N2CCOCC2)c1 | > 2500 µM |
| O=C(COc1cccc(Cl)c1)N1CCOCC1 | 755 µM |
| Cc1cc(OCC(=O)N2CCOCC2)cc(C)c1Cl | 231 µM |
| Cc1cc(C)c(OCC(=O)N2CCOCC2)c(C)c1 | > 1500 µM |
| CC(=O)c1cccc(NS(=O)(=O)N2CCCCC2)c1 | 552 µM |
| CCc1ccc(OCC(=O)N2CCOCC2)cc1 | 123 µM |
| O=[N+]([O-])c1ccc(NS(=O)(=O)N2CCCCC2)cc1 | 167 µM |
| Cc1cc(C)c(C)c(OCC(=O)N2CCOCC2)c1 | > 1000 µM |
| c1ccc2c(c1)nc(-c1cscn1)n2Cc1ccc(-c2nnn[nH]2)cc1 | > 3000 µM |
| Cc1ccc(NS(=O)(=O)N2CCCCC2)cc1 | 289 µM |
| CCc1ccccc1OCC(=O)N1CCOCC1 | > 1500 µM |

| SMILES | Kd |
| --- | --- |
| CC(C)NS(=O)(=O)c1ccc(OCC(=O)N2CCOCC2)cc1 | > 1000 µM |
| CCOc1ccc(OCC(=O)N2CCOCC2)cc1 | 576 µM |
| Cc1ccc(NS(=O)(=O)c2ccc(OCC(=O)N3CCOCC3)cc2)cc1 | > 1000 µM |
| O=C(COc1ccc2c(c1)OCO2)N1CCOCC1 | 576 µM |
| Cc1ccc(OCC(=O)N2CC(C)OC(C)C2)cc1C (configuration not stated) | > 5000 µM |
| Cc1cc(C)cc(NS(=O)(=O)N2CCCCC2)c1 | > 1860 µM |
| CC(C)c1ccccc1OCC(=O)N1CCOCC1 | > 2500 µM |
| CCOc1ccc(NS(=O)(=O)N2CCCCC2)cc1 | > 1230 µM |
| Cc1cc(OCC(=O)N2CC(C)OC(C)C2)cc(C)c1Cl (configuration not stated) | > 5000 µM |
| Cc1ccc(Cl)cc1NS(=O)(=O)N1CCCCC1 | > 3700 µM |
| O=S(=O)(Nc1ccc2c(c1)oc1ccccc12)N1CCCCC1 | > 3700 µM |
| Nc1cccc(OCC(=O)N2CCOCC2)c1 | > 5000 µM |
| Cc1cc(S(=O)(=O)N2CCCC2)ccc1OCC(=O)N1CCOCC1 | 576 µM |
| COC(=O)C1COCCN1C(=O)CS(=O)(=O)c1ccc(C(C)C)cc1 (configuration not stated) | 505 µM |
| Cc1ccc(SCC(=O)N2CCOCC2)cc1 | 15 µM |
| Cc1cc(S(=O)(=O)Nc2cccc(C(F)(F)F)c2)ccc1OCC(=O)N1CCOCC1 | 576 µM |
| COc1cc2c(cc1NS(=O)(=O)N1CCCCC1)oc1ccccc12 | > 3700 µM |
| COc1ccc(CCC(=O)N2CCOCC2)cc1 | 204 µM |
| O=C(CSc1ccccc1)N1CCOCC1 | 15.3 µM |
| COC(=O)C1COCCN1C(=O)C(F)(F)Sc1ccc(C(C)C)cc1 (configuration not stated) | 190 µM |
| O=C(O)c1cc(C(F)(F)F)ccc1SCC(=O)N1CCOCC1 | 453 µM |
| CC(C)c1ccc(SC(F)(F)C(=O)N2CCOCC2)cc1 | 2.8 µM |

| SMILES | Kd |
| --- | --- |
| O=C(Cn1c(-c2cscn2)nc2ccccc21)Nc1ccc(Cl)cc1 | > 4000 µM |
| Nc1nc(-c2nc3ccccc3[nH]2)cs1 | 98 µM |
| COc1ccc(OCC(=O)N2CCOCC2)cc1 | 357 µM |
| O=C(COc1cc(Cl)c(Cl)cc1Cl)N1CCOCC1 | 450 µM |
| O=C(Nc1ccc(OCC(=O)N2CCOCC2)cc1)c1ccccc1F | > 1500 µM |
| CC1CN(C(=O)CSc2ccccc2)CC(C)O1 (configuration not stated) | 726 µM |
| Cc1ccc(SCC(=O)N2CC(C)OC(C)C2)cc1 (configuration not stated) | > 4000 µM |
| O=C(COc1ccccc1)N1CCOCC1 | > 1030 µM |
| Cc1cc(Cl)ccc1OCC(=O)N1CCOCC1 | > 1000 µM |
| Cc1nnc(SCC2=NOCC2)n1-c1ccccc1 | 39 µM |
| Cc1ccc2cccc(SCC(=O)N3CCOCC3)c2n1 | > 1400 µM |
| N#Cc1ccccc1Cn1c(-c2cscn2)nc2ccccc21 | > 4000 µM |
| Fc1ccc(Cn2c(-c3cscn3)nc3ccccc32)c(Cl)c1 | > 4000 µM |
| COC(=O)[C@@H]1CCCCN1C(=O)C(=O)c1cc(OC)c(OC)c(OC)c1 | 3 µM |
| CCCCNS(=O)(=O)c1ccc(OCC(=O)N2CCOCC2)cc1 | 755 µM |
| O=C(COc1ccc(S(=O)(=O)NC2CCCC2)cc1)N1CCOCC1 | 755 µM |
| O=C(Nc1cccc(Cl)c1Cl)c1ccccc1OCC(=O)N1CCOCC1 | > 5000 µM |
| Brc1ccccc1Cn1c(-c2cscn2)nc2ccccc21 | > 3000 µM |
| O=S(=O)(Nc1ccc(F)cc1)N1CCCCC1 | 319 µM |
| O=C(CSc1cccc2cccnc12)N1CCOCC1 | > 1400 µM |
| Clc1cccc(Cl)c1Cn1c(-c2cscn2)nc2ccccc21 | > 4000 µM |
| FC(F)(F)c1cccc(Cn2c(-c3cscn3)nc3ccccc32)c1 | > 3000 µM |

| SMILES | Kd |
| --- | --- |
| O=C(Cn1c(-c2cscn2)nc2ccccc21)Nc1ccccc1F | > 4000 µM |
| O=C(Nc1ccc(OCC(=O)N2CCOCC2)cc1)c1ccccc1Cl | > 2500 µM |
| Cc1ccc(OCC(=O)N2CCOCC2)c(C)c1 | > 1000 µM |
| O=S(=O)(Nc1cc(Cl)cc(Cl)c1)N1CCCCC1 | 155 µM |
| Cc1ccc(-c2ccc(OCC(=O)N3CCOCC3)cc2)cc1 | 755 µM |
| O=C(COc1ccc(Cl)cc1Cl)N1CCOCC1 | > 1030 µM |
| Cc1ccc(NS(=O)(=O)N2CCCCC2)c(C)c1 | 287 µM |
| Cc1cc(OCC(=O)N2CCOCC2)ccc1C(C)C | 187 µM |
| CC1CN(C(=O)COc2ccccc2Cl)CC(C)O1 (configuration not stated) | > 5000 µM |
| O=C(CSc1ccc(Cl)cc1)N1CCOCC1 | 15 µM |
| O=C(O)c1ccccc1SCC(=O)N1CCOCC1 | > 3700 µM |
| O=C(Nc1ccc(OCC(=O)N2CCOCC2)cc1)c1cccnc1 | > 5000 µM |
| CC(C)c1ccc(SCC(=O)O)cc1 | > 4000 µM |
| Cc1ccc(NS(=O)(=O)N2CCCCC2)cc1Cl | 135 µM |
| Cc1ccc(S(=O)(=O)CC(=O)N2CCOCC2)cc1 | > 5000 µM |
| c1ccc2c(c1)nc(-c1cscn1)n2CCCc1nnn[nH]1 | > 1500 µM |
| Cc1cc(OCC(=O)N2CCOCC2)cc(C(C)C)c1Cl | 576 µM |
| CC(C)c1ccc(CCC(=O)N2CCOCC2)cc1 | 2.3 µM |
| Cc1cc(N)cc(C)c1OCC(=O)N1CCOCC1 | > 2400 µM |
| O=S(=O)(Nc1ccc(Br)cc1)N1CCCCC1 | 299 µM |
| c1ccc2[nH]c(-c3cscn3)nc2c1 [THIABENDAZOLE] | 60 µM |
